Data from publication PMC12082725 (Journal of Enzyme Inhibition and Medicinal Chemistry, 2025).
Like-named read-outs stand apart in the source and are kept apart here.

Assays:
[1] = biological target: SARS-CoV-2 NP-RNA interaction (Severe acute respiratory syndrome coronavirus 2, UniProt P0DTC9); experiment: biochemical; type: biochemical; conditions: for inhibition rate of the NP-RNA interaction: compound at 50 μM
[2] = biological target: RNA-induced LLPS of the NP (Severe acute respiratory syndrome coronavirus 2, UniProt P0DTC9); type: biochemical, SARS-CoV-2
SARS-CoV-2 NP CTD = SARS-CoV-2 NP CTD (Severe acute respiratory syndrome coronavirus 2, UniProt P0DTC9); experiment: BLI binding of compounds to NP CTD
Outline: (§1)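 Target was recombinant E. coli-expressed SARS-CoV-2 NP, either CTD or full-length (1–419). Protein at 0.39 mg/ml was biotinylated for 30 min at RT, then loaded at 100 μg/ml onto streptavidin sensors for 20 min. After a 60 s baseline, increasing test compound concentrations gave 120 s association and 300 s dissociation. Run in PBS/0.01% Tween-20 at 30 °C; double-reference subtracted; KD from a global 1:1 Langmuir fit.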

SARS-CoV-2 NP NTD = SARS-CoV-2 NP NTD (Severe acute respiratory syndrome coronavirus 2, UniProt P0DTC9); experiment: BLI binding of compounds to NP NTD; conditions: NP NTD (residues 44 to 174)
SARS-CoV-2 NP = SARS-CoV-2 NP (Severe acute respiratory syndrome coronavirus 2, UniProt P0DTC9); experiment: BLI binding of compounds to full-length NP
Outline: as §1

NP NTD = conditions: read-out: Kd, NP NTD; via bio-layer interferometry assay; ref [28]; cited from earlier work

COc1ccc(CC(C)NCC(O)c2ccc(O)c(NC=O)c2)cc1 (centres unmarked) [formoterol]
inhibitory effect on NP-RNA interaction (in words) ([1]; HTRF, 50 μM): neither compound affected

CC(C)[N+]1(C)[C@@H]2CC[C@H]1C[C@@H](OC(=O)C(CO)c1ccccc1)C2 (some centres unmarked) [ipratropium bromide]
inhibitory effect on NP-RNA interaction (in words) ([1]; HTRF, 50 μM): neither compound affected

COc1ccc2cc([C@H](C)C(=O)O)ccc2c1 [naproxen]
inhibitory effect on NP-RNA interaction (in words) [1]: did not inhibit

O=C(O)c1cc(O)c2c(c1)[C@H]([C@H]1c3cc(C(=O)O)cc(O)c3C(=O)c3c(O[C@@H]4O[C@H](CO)[C@@H](O)[C@H](O)[C@H]4O)cccc31)c1cccc(O[C@@H]3O[C@H](CO)[C@@H](O)[C@H](O)[C@H]3O)c1C2=O [sennoside A]
IC50 [1]: 3170 ± 390 nM | inhibition rate of the NP-RNA interaction ([1]; HTRF): exceeding 98% | inhibition of RNA-induced LLPS of the NP [2]: relatively weaker activity | Kd (SARS-CoV-2 NP CTD): 1820 ± 30 nM | binding to NP NTD (SARS-CoV-2 NP NTD): neither sennoside A nor sennoside B bound | Kd (SARS-CoV-2 NP): 962 ± 19 nM

O=C(O)c1cc(O)c2c(c1)[C@@H]([C@H]1c3cc(C(=O)O)cc(O)c3C(=O)c3c(O[C@@H]4O[C@H](CO)[C@@H](O)[C@H](O)[C@H]4O)cccc31)c1cccc(O[C@@H]3O[C@H](CO)[C@@H](O)[C@H](O)[C@H]3O)c1C2=O [sennoside B]
IC50 [1]: 1050 ± 230 nM | inhibition rate of the NP-RNA interaction ([1]; HTRF): exceeding 98% | inhibition of RNA-induced LLPS of the NP [2]: significantly inhibited | Kd (SARS-CoV-2 NP CTD): 529 ± 16 nM | binding to NP NTD (SARS-CoV-2 NP NTD): neither sennoside A nor sennoside B bound | Kd (SARS-CoV-2 NP): 765 ± 12 nM

Cc1ccc(C(=O)Nc2ccc(S(=O)(=O)O)c3cc(S(=O)(=O)O)cc(S(=O)(=O)O)c23)cc1NC(=O)c1cccc(NC(=O)Nc2cccc(C(=O)Nc3cc(C(=O)Nc4ccc(S(=O)(=O)O)c5cc(S(=O)(=O)O)cc(S(=O)(=O)O)c45)ccc3C)c2)c1 [suramin]
Kd (NP NTD): 2740 nM

CCOC(=O)c1c(CSc2ccccc2)n(C)c2cc(Br)c(O)c(CN(C)C)c12 [umifenovir]
inhibitory effect on NP-RNA interaction (in words) ([1]; HTRF, 50 μM): no inhibitory effect
